These results are taken from ChEMBL document CHEMBL1154326 (J Med Chem, 2009).

In assay [1] the target is T1, Histamine H2 receptor (Homo sapiens, UniProt P25021). Put plainly: Antagonist activity at human histamine H2 receptor expressed in Sf9 cells coexpressing GsalphaS protein by steady-state GTPase assay. It counts as functional. In outline: (§1)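 Antagonist-mode steady-state GTPase assay in Sf9 membranes: H1R coexpressed with RGS4; H2R as GsαS fusion; H3R coexpressed with Giα2/Gβ1γ2/RGS4; H4R as RGS19 fusion with Giα2/Gβ1γ2. […] MgCl2: H1R/H2R 1.0 mM, H3R/H4R 5.0 mM; H4R plus 100 mM NaCl. [γ-32P]GTP hydrolysis measured over 20 min at 25 °C. pKB from nonlinear sigmoidal fits; duplicate runs.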
T1 sequence (P25021 whole entry, the tested form may be a part): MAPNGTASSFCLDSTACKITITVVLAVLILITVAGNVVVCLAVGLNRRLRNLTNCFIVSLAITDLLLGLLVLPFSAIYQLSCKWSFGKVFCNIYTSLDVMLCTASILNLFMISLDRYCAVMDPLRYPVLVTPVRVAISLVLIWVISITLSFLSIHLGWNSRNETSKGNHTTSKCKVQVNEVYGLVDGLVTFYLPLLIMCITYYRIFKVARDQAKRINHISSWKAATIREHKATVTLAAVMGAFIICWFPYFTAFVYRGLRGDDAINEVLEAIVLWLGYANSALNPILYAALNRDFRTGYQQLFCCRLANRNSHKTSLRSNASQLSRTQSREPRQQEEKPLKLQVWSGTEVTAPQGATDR

Assay [2] addresses T2, Histamine H3 receptor (Homo sapiens, UniProt Q9Y5N1). As to the kind of experiment: Displacement of [3H]N-alpah-methylhistamine from human histamine H3 receptor expressed in Sf9 cells. In outline: (§2)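 Competition binding on Sf9 membranes in 12.5 mM MgCl2, 1 mM EDTA, 75 mM Tris/HCl pH 7.4. Protein per tube: 50 μg (H1R, H3R), 120 μg (H4R), 250 μg (H2R). […] 60 min at 25 °C with shaking; PEI-treated GF/C filtration, cold washes, scintillation counting; one-site fits, duplicates.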
For orientation: In a radioligand displacement assay an active substance lowers the binding of a labelled ligand.

Assay [3] has as its target T2, Histamine H3 receptor. As to the kind of experiment: Antagonist activity at human histamine H3 receptor expressed in Sf9 cells coexpressing Gialpha-2-Gbeta-1-gamma-2 and RGS4 proteins protein by steady-state GTPase assay. It counts as functional. In outline: as §1
Assay [4] concerns the target T3, Histamine H4 receptor (Homo sapiens, UniProt Q9H3N8). As to the kind of experiment: Agonist activity at human histamine H4 receptor expressed in Sf9 cells coexpressing RGS19 protein by steady-state GTPase assay. It counts as functional. In outline: (§3)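 Sf9 membranes (10-20 μg protein/tube), washed and resuspended in 10 mM Tris-HCl pH 7.4. H2R as hH2R-GsαS fusion; H3R coexpressed with Giα2, Gβ1γ2, RGS4; H4R as hH4R-RGS19 fusion with Giα2, Gβ1γ2. Buffer: 50 mM Tris/HCl pH 7.4, MgCl2 (H2R 1.0 mM; H3R/H4R 5.0 mM), 100 μM EDTA, 100 μM ATP, 100 nM GTP, 100 μM AppNHp, creatine phosphate/kinase, 0.2% BSA; H4R plus 100 mM NaCl.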

Assay [5] has as its target T4, Histamine H1 receptor (Homo sapiens, UniProt P35367). Put plainly: Displacement of [3H]mepyramine from human histamine H1 receptor expressed in Sf9 cells. In outline: as §2
Assay [6] is filed under the species Homo sapiens. As to the kind of experiment: Selectivity for human histamine H4 receptor over human histamine H2 receptor by radioligand displacement assay.
For assay [7], the species on record is Homo sapiens. Put plainly: Selectivity for human histamine H4 receptor over human histamine H1 receptor by radioligand displacement assay.
The species named for assay [8] is Homo sapiens. As to the kind of experiment: Selectivity for human histamine H4 receptor over human histamine H3 receptor by steady-state GTPase assay.
In assay [9] the target is T3, Histamine H4 receptor. Put plainly: Displacement of [3H]histamine from human histamine H4 receptor expressed in Sf9 cells. In outline: as §2
The target of assay [10] is T1, Histamine H2 receptor. Put plainly: Displacement of [3H]tiotidine from human histamine H2 receptor expressed in Sf9 cells. In outline: as §2
In assay [11] the target is T4, Histamine H1 receptor. As to the kind of experiment: Antagonist activity at human histamine H1 receptor expressed in Sf9 cells coexpressing RGS4 by steady-state GTPase assay. Type of assay: functional. In outline: as §1
For assay [12], the target named is T3, Histamine H4 receptor. As to the kind of experiment: Agonist activity at human histamine H4 receptor expressed in Sf9 cell membrane coexpressing RGS19 protein by steady-state GTPase assay. It counts as functional. In outline:
as §3

Some results are limits rather than exact numbers.

T3 sequence (Q9H3N8 whole entry, the tested form may be a part): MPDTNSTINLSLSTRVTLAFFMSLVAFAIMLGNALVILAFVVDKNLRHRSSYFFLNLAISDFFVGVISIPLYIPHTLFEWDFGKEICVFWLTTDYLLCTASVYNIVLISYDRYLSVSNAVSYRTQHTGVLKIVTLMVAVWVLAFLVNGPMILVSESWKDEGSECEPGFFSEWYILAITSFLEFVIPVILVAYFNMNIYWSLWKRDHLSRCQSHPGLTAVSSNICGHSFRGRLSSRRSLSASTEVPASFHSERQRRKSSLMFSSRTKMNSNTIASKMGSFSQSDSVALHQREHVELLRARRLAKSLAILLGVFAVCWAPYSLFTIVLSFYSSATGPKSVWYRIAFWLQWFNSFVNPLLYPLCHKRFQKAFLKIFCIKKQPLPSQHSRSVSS
T2 sequence (Q9Y5N1 whole entry): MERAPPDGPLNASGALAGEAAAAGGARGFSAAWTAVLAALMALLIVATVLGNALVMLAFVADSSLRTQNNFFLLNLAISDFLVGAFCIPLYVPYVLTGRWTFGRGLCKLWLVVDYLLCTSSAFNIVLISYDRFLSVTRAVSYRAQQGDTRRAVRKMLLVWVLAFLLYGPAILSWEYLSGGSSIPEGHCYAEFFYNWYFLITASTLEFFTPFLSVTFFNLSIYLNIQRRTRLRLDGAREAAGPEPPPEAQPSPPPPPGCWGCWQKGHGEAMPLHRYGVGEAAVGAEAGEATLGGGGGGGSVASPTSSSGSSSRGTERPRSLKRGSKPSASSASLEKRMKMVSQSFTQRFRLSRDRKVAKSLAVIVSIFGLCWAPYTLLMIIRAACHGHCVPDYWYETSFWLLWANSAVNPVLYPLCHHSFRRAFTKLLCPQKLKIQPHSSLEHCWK
T4 sequence (P35367 whole entry): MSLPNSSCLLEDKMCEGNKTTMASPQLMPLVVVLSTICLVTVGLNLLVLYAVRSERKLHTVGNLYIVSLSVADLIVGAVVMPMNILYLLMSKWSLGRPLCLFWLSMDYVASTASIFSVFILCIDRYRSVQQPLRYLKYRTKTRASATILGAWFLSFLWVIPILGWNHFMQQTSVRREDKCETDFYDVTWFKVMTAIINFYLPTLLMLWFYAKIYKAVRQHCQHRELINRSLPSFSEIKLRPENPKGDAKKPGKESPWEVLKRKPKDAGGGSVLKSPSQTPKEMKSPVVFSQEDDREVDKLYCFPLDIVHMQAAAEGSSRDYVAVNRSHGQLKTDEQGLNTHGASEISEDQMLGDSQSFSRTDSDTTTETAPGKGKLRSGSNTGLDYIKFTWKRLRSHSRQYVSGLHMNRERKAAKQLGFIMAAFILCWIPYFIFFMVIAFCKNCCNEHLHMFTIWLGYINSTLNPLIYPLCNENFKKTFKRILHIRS

As usually defined, the pKb is the negative decadic logarithm of the Kb, by convention in mol/L. High values mean a small Kb, low ones a large Kb. The Ki is a dissociation constant, usually derived from enzyme kinetics or from competition with a known ligand. Low readings indicate higher affinity, high ones lower affinity. Usually EC50 stands for the midpoint of the concentration-response curve. Turning to `N#C/N=C(/NCCCCc1c[nH]cn1)NCCSc1ccccc1`, the pKb in [1] is under 5; in assay [3], 6; in [11], under 5. For the same molecule, the inhibition constant (Ki) in assay [2] was 525 nM; in assay [5], 25700 nM; in assay [9], 57.5 nM; in assay [10], 4070 nM. Further, the 50% effective concentration (EC50) in [4] was 33.9 nM. In addition, the Selectivity ratio was 70 in [6], 450 in [7] and 30 in assay [8]. Moreover, in assay [12], the Activity was over 10 nM.
